According to paper PMC4834131 (CPT: Pharmacometrics & Systems Pharmacology, 2016):
Converted amounts (≈) assume the structure as drawn.

How the values were obtained:
[1] = Estimation of solubility Cs by fitting PBPK model to total lung concentrations; assay type: in vivo; details: rat, inhaled, 11.3 nmol/kg
Procedure, shortened: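 Fit of the whole-body PBPK model with lung disposition to total lung concentrations in rats after nose-only inhalation (lung deposited dose 11.3 nmol/kg). Fitting used nonlinear least squares (Levenberg–Marquardt). The starting value came from an exhaustive sum-of-squares search over a broad range, then 300 candidates within ±200 nM of the best solution. Particle dissolution followed the Nernst–Brunner equation; all other inputs were fixed.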

logD7.4 = assay type: physicochemical; details: pH 7.4
[2] = PK study after i.v. administration in rats; assay type: in vivo; details: rat, plasma, iv, 90 nmol/kg
[3] = In vitro apparent permeability across CaCo2-monolayers; assay type: in vitro ADME; details: human, Caco-2
[4] = Fraction unbound in plasma; assay type: in vitro ADME
[5] = Unbound lung volume of distribution; assay type: in vitro ADME
glucocorticoid receptor = target: T1, glucocorticoid receptor (Rattus norvegicus, UniProt P06536); experiment: In vivo glucocorticoid receptor occupancy study; details: iv, read-out: Observed receptor occupancy
T1 sequence (P06536 1-795): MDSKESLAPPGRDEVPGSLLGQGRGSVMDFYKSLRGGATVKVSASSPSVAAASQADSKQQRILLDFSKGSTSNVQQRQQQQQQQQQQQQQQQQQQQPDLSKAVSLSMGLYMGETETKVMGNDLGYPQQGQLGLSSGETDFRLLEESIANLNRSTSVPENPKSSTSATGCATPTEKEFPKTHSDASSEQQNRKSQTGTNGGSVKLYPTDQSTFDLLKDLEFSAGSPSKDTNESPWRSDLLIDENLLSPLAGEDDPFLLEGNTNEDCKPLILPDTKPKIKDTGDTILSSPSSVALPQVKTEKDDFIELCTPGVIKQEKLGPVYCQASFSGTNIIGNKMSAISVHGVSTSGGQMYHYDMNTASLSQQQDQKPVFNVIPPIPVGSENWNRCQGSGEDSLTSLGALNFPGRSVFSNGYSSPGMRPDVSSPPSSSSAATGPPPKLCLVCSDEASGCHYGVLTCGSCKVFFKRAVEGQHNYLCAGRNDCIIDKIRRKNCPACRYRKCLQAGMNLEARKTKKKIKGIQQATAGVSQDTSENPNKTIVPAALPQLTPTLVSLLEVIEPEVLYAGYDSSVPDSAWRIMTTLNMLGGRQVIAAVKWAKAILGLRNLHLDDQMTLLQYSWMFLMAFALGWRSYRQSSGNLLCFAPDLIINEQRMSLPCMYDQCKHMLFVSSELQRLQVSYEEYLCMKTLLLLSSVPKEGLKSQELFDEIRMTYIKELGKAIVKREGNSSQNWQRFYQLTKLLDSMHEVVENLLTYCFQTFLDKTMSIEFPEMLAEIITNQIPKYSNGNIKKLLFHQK

solubility [1]: 4.53 µM (≈ 2.27 µg/mL) | logD (logD7.4): 4.2 | clearance ([2]; CLP (plasma clearance)): 182 mL/min/kg | Vd ([2]; Vdss (volume of distribution at steady state)): 12.5 L/kg | Papp [3]: 46.9 ×10⁻⁶ cm/s | fraction unbound [4]: 0.016 | Vu,lung (unbound lung volume of distribution) [5]: 213.4 mL/g lung tissue | receptor occupancy at 0.02 µmol/kg (glucocorticoid receptor): 27 ± 9.7% | receptor occupancy at 0.75 µmol/kg (glucocorticoid receptor): 100 ± 3.5%
SMILES: CCC(=O)O[C@]1(C(=O)SCF)[C@H](C)C[C@H]2[C@@H]3C[C@H](F)C4=CC(=O)C=C[C@]4(C)[C@@]3(F)[C@@H](O)C[C@@]21C [fluticasone propionate]
